Test [1] addresses T1, Scm-like with four MBT domains protein 1 (Homo sapiens, UniProt Q9UHJ3).
T1 sequence (Q9UHJ3 whole entry): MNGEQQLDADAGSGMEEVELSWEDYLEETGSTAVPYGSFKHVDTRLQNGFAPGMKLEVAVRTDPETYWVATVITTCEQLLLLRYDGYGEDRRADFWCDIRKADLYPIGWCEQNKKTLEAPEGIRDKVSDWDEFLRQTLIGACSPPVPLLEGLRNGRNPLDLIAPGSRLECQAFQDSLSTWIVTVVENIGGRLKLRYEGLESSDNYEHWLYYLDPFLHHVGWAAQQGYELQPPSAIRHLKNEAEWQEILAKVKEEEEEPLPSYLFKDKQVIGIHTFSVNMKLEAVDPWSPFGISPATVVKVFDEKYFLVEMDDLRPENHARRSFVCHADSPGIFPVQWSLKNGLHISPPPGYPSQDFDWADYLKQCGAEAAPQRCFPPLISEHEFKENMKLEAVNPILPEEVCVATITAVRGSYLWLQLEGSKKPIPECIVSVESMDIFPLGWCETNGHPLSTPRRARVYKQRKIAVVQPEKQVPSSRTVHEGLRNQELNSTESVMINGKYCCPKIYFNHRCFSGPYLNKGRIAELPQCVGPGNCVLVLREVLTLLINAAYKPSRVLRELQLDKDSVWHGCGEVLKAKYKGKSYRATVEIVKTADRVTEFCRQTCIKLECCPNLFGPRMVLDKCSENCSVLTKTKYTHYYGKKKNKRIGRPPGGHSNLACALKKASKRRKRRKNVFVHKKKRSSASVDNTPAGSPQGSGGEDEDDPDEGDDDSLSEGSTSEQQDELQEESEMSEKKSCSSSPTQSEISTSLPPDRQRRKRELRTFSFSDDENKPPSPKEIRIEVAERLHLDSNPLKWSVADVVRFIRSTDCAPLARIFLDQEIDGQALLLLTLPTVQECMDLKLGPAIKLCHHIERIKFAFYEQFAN
The test can be described thus: Binding affinity to human SFMBT by chemiluminescent assay. The method, boiled down:
(§1)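 AlphaScreen bead-based chemiluminescent proximity assay measuring antagonism of methylated histone peptide binding to the MBT/methyl-lysine reader domain. The peptide is H3K9Me1, the same one used as FAM-labelled probe (H3 residues 1-15, monomethyl K9) in the FP assay. A separate counterscreen was run for compound interference with the assay signal.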

The target of test [2] is T2, Lethal(3)malignant brain tumor-like protein 4 (Homo sapiens, UniProt Q8NA19).
T2 sequence (Q8NA19 whole entry): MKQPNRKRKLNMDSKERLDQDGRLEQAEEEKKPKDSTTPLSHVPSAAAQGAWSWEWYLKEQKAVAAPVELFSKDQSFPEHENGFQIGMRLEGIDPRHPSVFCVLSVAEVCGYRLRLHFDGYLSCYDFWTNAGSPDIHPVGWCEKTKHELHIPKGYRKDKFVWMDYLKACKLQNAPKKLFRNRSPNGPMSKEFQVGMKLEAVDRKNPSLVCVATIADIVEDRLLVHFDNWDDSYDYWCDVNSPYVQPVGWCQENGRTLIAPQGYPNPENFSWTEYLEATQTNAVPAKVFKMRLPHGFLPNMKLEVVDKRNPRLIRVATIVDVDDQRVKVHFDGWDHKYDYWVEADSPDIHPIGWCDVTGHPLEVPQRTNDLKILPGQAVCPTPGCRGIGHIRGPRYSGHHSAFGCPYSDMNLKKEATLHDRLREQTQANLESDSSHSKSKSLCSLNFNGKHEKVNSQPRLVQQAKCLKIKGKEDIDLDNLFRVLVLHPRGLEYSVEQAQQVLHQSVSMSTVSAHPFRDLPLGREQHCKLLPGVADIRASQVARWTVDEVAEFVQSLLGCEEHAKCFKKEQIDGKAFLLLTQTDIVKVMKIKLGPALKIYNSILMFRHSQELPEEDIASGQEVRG
The test can be described thus: Binding affinity to L3MBTL4 by chemiluminescent assay. The gist of the method:
as §1

The target of test [3] is T3, Chromobox protein homolog 7 (Homo sapiens, UniProt O95931).
T3 sequence (O95931 whole entry): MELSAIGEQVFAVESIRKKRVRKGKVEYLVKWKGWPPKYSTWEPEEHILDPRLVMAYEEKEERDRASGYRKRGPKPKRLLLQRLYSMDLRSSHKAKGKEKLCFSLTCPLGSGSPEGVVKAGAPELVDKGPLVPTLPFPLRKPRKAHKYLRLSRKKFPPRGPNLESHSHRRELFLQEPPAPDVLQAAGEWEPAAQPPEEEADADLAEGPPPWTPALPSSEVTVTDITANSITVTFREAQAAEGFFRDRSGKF
The test can be described thus: Binding affinity to CBX7 by chemiluminescent assay. The method, boiled down:
as §1

For test [4], the target named is T4, Lethal(3)malignant brain tumor-like protein 3 (Homo sapiens, UniProt Q96JM7).
T4 sequence (Q96JM7 whole entry): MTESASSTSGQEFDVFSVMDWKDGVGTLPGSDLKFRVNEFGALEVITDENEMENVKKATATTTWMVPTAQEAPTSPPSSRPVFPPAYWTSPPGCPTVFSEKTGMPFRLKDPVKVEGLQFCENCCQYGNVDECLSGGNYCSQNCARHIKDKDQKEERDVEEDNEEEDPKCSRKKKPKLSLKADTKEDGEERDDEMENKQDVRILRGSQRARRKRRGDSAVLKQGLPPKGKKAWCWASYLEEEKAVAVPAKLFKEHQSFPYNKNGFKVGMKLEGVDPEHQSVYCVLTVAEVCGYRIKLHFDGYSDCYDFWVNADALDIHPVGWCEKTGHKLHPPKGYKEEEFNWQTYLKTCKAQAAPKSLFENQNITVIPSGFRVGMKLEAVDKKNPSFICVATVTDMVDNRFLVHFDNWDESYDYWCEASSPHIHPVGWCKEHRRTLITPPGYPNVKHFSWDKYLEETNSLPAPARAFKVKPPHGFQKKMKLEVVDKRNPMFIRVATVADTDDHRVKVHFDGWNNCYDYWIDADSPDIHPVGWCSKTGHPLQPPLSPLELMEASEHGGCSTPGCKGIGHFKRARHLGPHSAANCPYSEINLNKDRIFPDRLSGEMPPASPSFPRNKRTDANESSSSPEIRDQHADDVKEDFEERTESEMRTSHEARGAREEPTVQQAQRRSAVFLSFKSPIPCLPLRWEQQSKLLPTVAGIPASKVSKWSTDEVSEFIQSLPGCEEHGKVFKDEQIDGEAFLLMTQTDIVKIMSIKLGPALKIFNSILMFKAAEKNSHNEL
The test can be described thus: Binding affinity to L3MBTL3 by chemiluminescent assay. The gist of the method:
as §1

In a further test the target is PHD finger protein 13 (Homo sapiens, UniProt Q86YI8). The test can be described thus: Binding affinity to PHF13 by chemiluminescent assay. The gist of the method:
as §1

The target in test [5] is MBT domain-containing protein 1 (Homo sapiens, UniProt Q05BQ5). The test can be described thus: Binding affinity to MBTD1 by chemiluminescent assay. The method, boiled down: as §1

Structures are written as SMILES.

MBT domain-containing protein 1, sequence (Q05BQ5 whole entry, the tested form may be a part): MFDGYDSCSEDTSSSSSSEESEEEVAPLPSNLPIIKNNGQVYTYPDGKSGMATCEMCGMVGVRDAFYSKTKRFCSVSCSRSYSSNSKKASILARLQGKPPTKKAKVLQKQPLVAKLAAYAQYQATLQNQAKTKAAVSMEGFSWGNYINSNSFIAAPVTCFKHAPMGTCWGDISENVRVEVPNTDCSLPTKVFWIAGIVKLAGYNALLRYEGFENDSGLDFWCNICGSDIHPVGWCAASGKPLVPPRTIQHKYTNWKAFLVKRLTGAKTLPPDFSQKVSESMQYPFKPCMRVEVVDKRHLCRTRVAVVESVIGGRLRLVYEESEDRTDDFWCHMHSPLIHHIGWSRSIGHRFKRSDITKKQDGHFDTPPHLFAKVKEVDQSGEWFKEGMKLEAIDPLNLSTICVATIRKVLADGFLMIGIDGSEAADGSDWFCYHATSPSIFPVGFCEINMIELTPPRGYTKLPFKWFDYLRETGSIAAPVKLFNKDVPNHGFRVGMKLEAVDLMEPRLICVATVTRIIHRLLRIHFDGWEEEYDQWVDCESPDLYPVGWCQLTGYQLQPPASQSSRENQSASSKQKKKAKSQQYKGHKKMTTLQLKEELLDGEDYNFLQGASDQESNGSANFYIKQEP
PHD finger protein 13, sequence (Q86YI8 whole entry): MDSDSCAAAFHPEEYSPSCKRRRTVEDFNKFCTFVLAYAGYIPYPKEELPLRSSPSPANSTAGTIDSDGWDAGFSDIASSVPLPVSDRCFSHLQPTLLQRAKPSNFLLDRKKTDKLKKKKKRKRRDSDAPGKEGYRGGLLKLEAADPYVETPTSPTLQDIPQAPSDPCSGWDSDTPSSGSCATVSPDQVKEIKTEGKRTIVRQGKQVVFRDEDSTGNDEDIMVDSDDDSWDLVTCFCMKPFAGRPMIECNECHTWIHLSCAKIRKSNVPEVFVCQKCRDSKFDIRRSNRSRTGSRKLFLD

One may read the IC50 as the concentration that gives 50% inhibition. As to `O=C(c1cncc(Br)c1)N1CCC(N2CCCC2)CC1`, the IC50 result in test [1] is “Not Active”; in test [2] (read-out: IC50) it was 69 µM; in test [3], “Not Active”; in test [4], 35 µM; at PHD finger protein 13, “Not Active”; in test [5], “Not Active”.

Turning to `O=C(NCCCCCN1CCCC1)c1cncc(Br)c1`, the IC50 entry in test [1] was “Not Active”; in test [2] it was “Not Active”; in test [3], “Not Active”; in test [4], 28 µM; at PHD finger protein 13 (read-out: IC50), 48 µM; in test [5] it was “Not Active”.

Values taken from ChEMBL document CHEMBL1765036, “Small-molecule ligands of methyl-lysine binding proteins” (J Med Chem, 2011).
